The values that follow come from PMC4132844 (Nature communications, 2014).

The subject of series [1] is THLE-2 cells. Kind of series: Apoptosis assay. The series is classed as cell-based, human. The following applies: THLE-2 cells on the TeamChip.
For series [2], the system named is THLE-2 cells (no enzyme, Ad-Null). Nature of the series: TeamChip metabolism-induced toxicity assay, no enzyme control. The format is cell-based. The following applies: Homo sapiens, read-out: IC50, No enzyme.
Series [3] concerns CYP2C9 (expressed drug-metabolizing enzyme). Nature of the series: TeamChip metabolism-induced toxicity assay, CYP2C9. The format is cell-based. The following applies: human.
Series [4] deals with CYP2D6 (expressed drug-metabolizing enzyme). Kind of series: TeamChip metabolism-induced toxicity assay, CYP2D6. Conditions: human. The series is classed as cell-based.
Series [5] concerns CYP3A4 (expressed drug-metabolizing enzyme). Nature of the series: TeamChip metabolism-induced toxicity assay, CYP3A4. Conditions: human, IC50, CYP3A4, Ad-CYP3A4 15 MOI; compound 48 h; n = 4. The format is cell-based.
For series [6], the system named is CYP1A2 (expressed drug-metabolizing enzyme). Nature of the series: TeamChip metabolism-induced toxicity assay, CYP1A2. The series is classed as cell-based. The following applies: human.
The test system of series [7] is UGT1A4 (expressed metabolising enzyme). Kind of series: TeamChip metabolism-induced toxicity assay, UGT1A4. The series is classed as cell-based. Conditions: human, IC50, UGT1A4, Ad-UGT1A4 15 MOI; compound 48 h; n = 4.
Series [8] relates to P450 Mix: CYP2C9, CYP2D6, CYP3A4, CYP1A2, CYP2E1 (expressed). Nature of the series: TeamChip metabolism-induced toxicity assay, P450 Mix. The series is classed as cell-based. The following applies: human.
Series [9] has as its system All Mix: CYP2C9, CYP2D6, CYP3A4, CYP1A2, CYP2E1, UGT1A4 (expressed). Kind of series: TeamChip metabolism-induced toxicity assay, All Mix. The format is cell-based. The following applies: human.
In series [10] the test system is THLE-2 cells. Nature of the series: Intracellular GSH assay on the TeamChip. The series is classed as cell-based, human. Conditions: exposed to 5 μM ketoconazole, at varying concentrations of acetaminophen. The procedure, abridged: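 THLE-2 cells in Matrigel spots on a micropillar chip, transduced with 15 MOI Ad-CYP3A4 or Ad-Null (control) for 1 d. Then exposed for 48 h to varying test compound with 5 μM CYP3A4 inhibitor. Washed twice in DPBS, stained 20 min in the dark with thiol green dye (intracellular GSH kit), chip scanned, GSH quantified; n = 3.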

Series [11] concerns CYP2E1 (expressed drug-metabolizing enzyme). Kind of series: TeamChip metabolism-induced toxicity assay, CYP2E1. The format is cell-based. The following applies: human. The procedure, abridged:
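THLE-2 cells in Matrigel spotted onto micropillars at 4°C, held 18 h at 37°C, transduced 1 d with recombinant adenovirus carrying the enzyme gene (Ad-Null as no-enzyme control). Then exposed 2 d to test compound in BEGM. Washed twice in DPBS, Live/Dead stained 1 h in the dark, chip scanned.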

The subject of series [12] is HepaRG cells in 2D culture. Conditions: read-out: IC50, HepaRG cells in 2D culture; cited from earlier work.
For series [13], the system named is HepaRG cells in 3D culture. Conditions: read-out: IC50, HepaRG cells in 3D culture; cited from earlier work.

Where two headings read alike, the source gives them in different places.

`COc1cccc2c1C(=O)c1c(O)c3c(c(O)c1C2=O)C[C@@](O)(C(=O)CO)C[C@@H]3O[C@H]1C[C@H](N)[C@H](O)[C@H](C)O1` [Doxorubicin, doxorubicin]: the “number of apoptotic cells” value in the series with THLE-2 cells [1] was “increased the number of apoptotic cells in a dose-dependent manner”.

As usually defined, the IC50 is the concentration needed to halve the response being measured. Take `CN1CCN(CCCN2c3ccccc3Sc3ccc(C(F)(F)F)cc32)CC1` [Trifluoperazine, trifluoperazine]: the IC50 stood at 75 ± 11 µM in series [2] (48 h) and 80 ± 9.4 µM in series [2] (THLE-2, 48 h). The IC50 at 48 h came to 75 ± 12 µM in series [3]; 69 ± 9.3 µM in series [4]; 110 ± 7.3 µM in [5]; 120 ± 5.1 µM in series [6]; 100 ± 12 µM in [7]; 53 ± 13 µM in [8]. The compound also came in with an IC50 at 48 h in [9] of 110 ± 10 µM.

As to `CC(=O)N1CCN(c2ccc(OCC3COC(Cn4ccnc4)(c4ccc(Cl)cc4Cl)O3)cc2)CC1` (centres unmarked) [ketoconazole], the “intracellular GSH concentrations in CYP3A4-expressing THLE-2 cells” value in the series on THLE-2 cells [10] is “unchanged”.

In the case of `Nc1c(CC(=O)O)cccc1C(=O)c1ccc(Br)cc1` [Bromfenac, bromfenac], the IC50 in series [2] (48 h) was 210 ± 17 µM; in [2] (THLE-2, 48 h), 190 ± 12 µM. Further, the IC50 at 48 h in series [3] worked out at 120 ± 6 µM; in [4], 170 ± 39 µM; in [5], […]; in series [6], 190 ± 37 µM; in series [7], 210 ± 14 µM; in series [8], 220 ± 24 µM. Besides, the midpoint of inhibition in [9], the IC50 at 48 h, lay at […].

As to `Cc1c(C)c2c(c(C)c1O)CCC(C)(COc1ccc(CC3SC(=O)NC3=O)cc1)O2` (centres unmarked) [Troglitazone, troglitazone], the IC50 in series [2] (48 h) came to 110 ± 15 µM; in series [2] (THLE-2, 48 h), 92 ± 6.4 µM. Further, the IC50 at 48 h came to 50 ± 4.9 µM in [3]; 77 ± 4.2 µM in series [4]; […] in series [5]; 39 ± 6.6 µM in series [6]; 150 ± 11 µM in series [7]; 51 ± 4.3 µM in series [8]. The compound also showed an IC50 at 48 h in series [9] of 62 ± 2.9 µM.

As for `CC(=O)Nc1ccc(O)cc1` [Acetaminophen, acetaminophen], the IC50 is 1500 ± 63 µM in series [2] (48 h); 1400 ± 250 µM in [2] (THLE-2, 48 h); 26300 µM in [12]; 2700 µM in series [13]. Moreover, the IC50 at 48 h in series [3] amounted to 930 ± 41 µM; in series [4], 1100 ± 71 µM; in series [5], […]; in series [6], 820 ± 21 µM; in series [7], 2100 ± 52 µM; in [8], 240 ± 74 µM. In addition, the IC50 at 48 h in series [9] was found to be 640 ± 100 µM. This compound also had an IC50 at 2 d in series [11] of 180 µM.

Take `CC(C)C(=O)Nc1ccc([N+](=O)[O-])c(C(F)(F)F)c1` [Flutamide, flutamide]: the concentration for half-maximal inhibition (IC50) in [2] (48 h) worked out at 45 ± 1.6 µM; in [2] (THLE-2, 48 h), 37 ± 9.7 µM. Besides, the IC50 at 48 h worked out at 25 ± 4.8 µM in series [3]; 27 ± 5.1 µM in [4]; […] in series [5]; 18 ± 0.5 µM in [6]; 38 ± 1.8 µM in series [7]; 18 ± 4.1 µM in [8]. This compound yielded an IC50 at 48 h in [9] of 17 ± 1.1 µM.
